pIC50, pKi: −log10 of the molar value. The source made the active and inactive calls. The rule behind the calls is not given here.

This note sets out measurements from ChEMBL document CHEMBL4396883, “Discovery of CDK5 Inhibitors through Structure-Guided Approach” (ACS Med Chem Lett, 2019).

One assay is filed under the species Homo sapiens. Description: Selectivity ratio of Ki for recombinant full length N-terminal GST tagged human CDK2/CyclinA expressed in baculovirus infected sf9 cells using histone H1 as substrate to recombinant full length N-terminal GST tagged human CDK5/p25 expressed in baculovirus infected sf9 cells using histone H1 as substrate by ADP-Glo kinase assay. In general terms: ADP-Glo first removes unused ATP, then detects ADP through luciferase.

The subject of assay [1] is MOLM-13. The assay is described as follows: Induction of apoptosis in human MOLM13 cells assessed as late apoptotic cells at 2.5 uM measured after 24 hrs by Annexin V-FITC/PI staining based flow cytometry (reference value: 1.94%). The assay is classed as functional. A general note: Flow cytometry measures light scatter and fluorescence of single cells or particles in a stream.

For the next assay, the target named is CDK6/cyclin D3 (Homo sapiens, UniProt Q00534). Description: Inhibition of human recombinant N-terminal GST-tagged CDK6 (M1-A326 residues) and His6 tagged Cyclin D3 (M1-L292 residues) expressed in sf9 cells using histone H1 (GGGPATPKKAKKL) as substrate incubated for 60 mins in presence of ATP by ADP-Glo kinase assay.
Sequence of CDK6/cyclin D3 (P30281 whole entry, the tested form may be a part): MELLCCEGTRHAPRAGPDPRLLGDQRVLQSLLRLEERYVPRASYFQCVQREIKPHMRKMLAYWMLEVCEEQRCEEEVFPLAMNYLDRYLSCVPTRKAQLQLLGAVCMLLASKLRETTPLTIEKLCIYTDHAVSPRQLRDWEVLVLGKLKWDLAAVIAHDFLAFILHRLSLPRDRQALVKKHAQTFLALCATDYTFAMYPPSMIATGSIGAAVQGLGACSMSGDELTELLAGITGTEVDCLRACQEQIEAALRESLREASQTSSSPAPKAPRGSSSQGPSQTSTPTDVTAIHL
Sequence of CDK6/cyclin D3 (Q00534 whole entry, the tested form may be a part): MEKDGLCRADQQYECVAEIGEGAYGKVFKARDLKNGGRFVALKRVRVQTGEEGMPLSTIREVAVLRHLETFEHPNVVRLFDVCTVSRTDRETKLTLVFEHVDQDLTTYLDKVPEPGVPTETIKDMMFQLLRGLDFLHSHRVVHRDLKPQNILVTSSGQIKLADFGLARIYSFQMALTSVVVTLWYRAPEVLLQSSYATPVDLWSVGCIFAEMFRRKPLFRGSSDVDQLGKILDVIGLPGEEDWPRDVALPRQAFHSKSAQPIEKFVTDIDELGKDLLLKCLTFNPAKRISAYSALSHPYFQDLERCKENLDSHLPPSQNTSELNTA
For assay [2], the system named is MOLM-13. The assay is described as follows: Induction of apoptosis in human MOLM13 cells assessed as necrotic cells at 10 uM measured after 24 hrs by Annexin V-FITC/PI staining based flow cytometry relative to control. The assay is classed as functional.
The target of assay [3] is Cyclin-dependent kinase 5 (Homo sapiens) (UniProt Q00535). Description: Inhibition of CDK5 in human MV4-11 cells assessed as FAK phosphorylation at S732 at 5 to 10 uM measured after 24 hrs by Western blot analysis.
Sequence of Cyclin-dependent kinase 5 (Homo sapiens) (Q00535 whole entry, looked up): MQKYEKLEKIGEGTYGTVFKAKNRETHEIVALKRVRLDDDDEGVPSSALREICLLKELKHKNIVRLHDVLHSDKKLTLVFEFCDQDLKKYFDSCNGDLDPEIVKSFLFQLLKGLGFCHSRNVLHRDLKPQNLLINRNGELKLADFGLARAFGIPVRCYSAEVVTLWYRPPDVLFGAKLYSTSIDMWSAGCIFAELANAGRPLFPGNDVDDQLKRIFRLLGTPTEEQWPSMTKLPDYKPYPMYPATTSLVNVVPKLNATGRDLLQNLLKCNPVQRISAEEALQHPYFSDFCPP
Assay [4] concerns MOLM-13. The assay is described as follows: Induction of apoptosis in human MOLM13 cells assessed as late apoptotic cells at 10 uM measured after 24 hrs by Annexin V-FITC/PI staining based flow cytometry (reference value: 1.94%). Type of assay: functional.
The subject of assay [5] is MOLM-13. Description: Induction of apoptosis in human MOLM13 cells assessed as viable cells at 10 uM measured after 24 hrs by Annexin V-FITC/PI staining based flow cytometry relative to control. Type of assay: functional. Conditions: MOLM-13, 24 h, read-out: Activity.
Assay [6] addresses Cyclin-dependent kinase 5/CDK5 activator 1 (Homo sapiens, UniProt Q00535+Q15078). Description: Inhibition of recombinant full length N-terminal GST tagged human CDK5/p25 expressed in baculovirus infected sf9 cells using histone H1 as substrate at 10 uM measured after 60 mins in presence of ATP by ADP-Glo kinase assay relative to control.
In assay [7] the target is Receptor-type tyrosine-protein kinase FLT3 (Homo sapiens, UniProt P36888, ITD). Description: Inhibition of human recombinant full length GST-fused/His-tagged FLT3 ITD mutant expressed in Sf9 cells using poly (Glu,Tyr) as substrate incubated for 80 mins in presence of ATP by ADP-Glo kinase assay.
Sequence of Receptor-type tyrosine-protein kinase FLT3 (P36888 whole entry, looked up, stated change not applied, the tested form may be a part): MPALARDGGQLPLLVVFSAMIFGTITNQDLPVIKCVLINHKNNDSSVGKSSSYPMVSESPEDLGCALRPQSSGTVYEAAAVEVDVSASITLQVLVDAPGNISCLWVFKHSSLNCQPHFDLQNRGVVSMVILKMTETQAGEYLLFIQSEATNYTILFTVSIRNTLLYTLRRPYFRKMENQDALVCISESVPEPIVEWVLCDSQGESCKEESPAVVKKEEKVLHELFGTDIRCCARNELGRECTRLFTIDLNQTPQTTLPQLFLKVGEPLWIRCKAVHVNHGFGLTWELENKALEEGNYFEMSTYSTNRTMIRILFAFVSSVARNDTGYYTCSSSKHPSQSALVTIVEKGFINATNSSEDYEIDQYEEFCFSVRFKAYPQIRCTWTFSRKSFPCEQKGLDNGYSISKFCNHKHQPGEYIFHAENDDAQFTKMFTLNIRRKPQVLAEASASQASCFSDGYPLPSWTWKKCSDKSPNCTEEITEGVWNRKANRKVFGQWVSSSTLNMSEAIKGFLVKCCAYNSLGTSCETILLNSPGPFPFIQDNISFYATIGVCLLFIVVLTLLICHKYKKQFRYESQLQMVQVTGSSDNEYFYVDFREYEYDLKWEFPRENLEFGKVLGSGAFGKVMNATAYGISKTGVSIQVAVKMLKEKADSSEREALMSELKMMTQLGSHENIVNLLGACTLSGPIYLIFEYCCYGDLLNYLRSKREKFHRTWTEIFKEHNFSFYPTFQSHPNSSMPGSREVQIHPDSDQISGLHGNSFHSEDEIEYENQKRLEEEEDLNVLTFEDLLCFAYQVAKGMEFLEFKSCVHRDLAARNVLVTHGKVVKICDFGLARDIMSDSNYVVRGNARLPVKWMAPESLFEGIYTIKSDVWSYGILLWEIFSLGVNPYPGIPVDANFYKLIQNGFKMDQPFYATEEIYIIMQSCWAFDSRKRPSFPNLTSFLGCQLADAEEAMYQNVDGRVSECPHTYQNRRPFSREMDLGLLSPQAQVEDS
Assay [8] has as its system MV4-11. Description: Cell cycle arrest in human MV4-11 cells assessed as accumulation at G1 phase at 10 uM measured after 24 hrs by propidium iodide staining based flow cytometry relative to control. The assay is classed as functional. A digest of the protocol: (§1)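 MV4-11 cells treated 24 h at 2.5 and 10 μM; cell-cycle phase distribution (sub-G1, G1, S, G2/M) by flow cytometry; at least two independent experiments, numerical data as mean value.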

The subject of assay [9] is MV4-11. Description: Cell cycle arrest in human MV4-11 cells assessed as accumulation at sub G1 phase at 10 uM measured after 24 hrs by propidium iodide staining based flow cytometry relative to control. Type of assay: functional. A digest of the protocol: as §1
For assay [10], the system named is MV4-11. The assay is described as follows: Cell cycle arrest in human MV4-11 cells assessed as accumulation at S phase at 10 uM measured after 24 hrs by propidium iodide staining based flow cytometry relative to control. The assay is classed as functional. A digest of the protocol: as §1
The test system of assay [11] is MV4-11. The assay is described as follows: Cell cycle arrest in human MV4-11 cells assessed as accumulation at G2/M phase at 10 uM measured after 24 hrs by propidium iodide staining based flow cytometry relative to control. The assay is classed as functional. A digest of the protocol:
as §1

Sequence of Cyclin-dependent kinase 5/CDK5 activator 1 (Q00535 whole entry, the tested form may be a part): as the sequence (Q00535 whole entry, looked up) above
Sequence of Cyclin-dependent kinase 5/CDK5 activator 1 (Q15078 99-307 partner limits assumed): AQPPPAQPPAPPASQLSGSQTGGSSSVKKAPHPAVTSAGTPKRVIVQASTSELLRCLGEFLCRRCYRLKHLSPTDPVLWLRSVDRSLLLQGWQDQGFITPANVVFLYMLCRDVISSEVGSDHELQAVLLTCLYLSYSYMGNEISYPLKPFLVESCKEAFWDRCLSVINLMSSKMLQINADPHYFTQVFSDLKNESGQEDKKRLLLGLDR

On to `Cc1cccc(Nc2ncc3c(n2)CCCC3)c1`, for which, in the assay listed under Homo sapiens, the Ratio Ki turned out to be 4. The Activity in the assay with MOLM-13 [1] amounted to 2.68%; in the assay with MOLM-13 [2] it was 0.17%; in the assay on MOLM-13 [4], 7.92%. Also, on CDK6/cyclin D3, the pKi was under 5.30. In addition, the inhibition result in [3] is “inactive”. Moreover, in the assay on MOLM-13 [5], the viability at 10 µM amounted to 61.8%. In assay [6], the inhibition was 87%. Moreover, in assay [7], the pIC50 was under 5.00.
Take `NS(=O)(=O)c1cccc(Nc2ncc3c(n2)CCCC3)c1`: the Activity in the assay with MOLM-13 [1] stood at 3.43%; in the assay on MV4-11 [8] it was 88.08%; with MV4-11 [9] it was 5.08%; in the assay on MV4-11 [10] it was 2.67%; in the assay on MV4-11 [11] it was 3.15%; in the assay with MOLM-13 [4], 6.16%. The pKi on CDK6/cyclin D3 is 5.52. For the same compound, the inhibition result in assay [3] was “inactive”. The inhibition in [6] was determined as 98%. Besides, the pIC50 in assay [7] is 5.83.

By pKi is commonly meant −log10 of the Ki, conventionally taken in molar units. What is called inhibition is the relative decrease from the control value, in per cent. Usually pIC50 stands for −log10 of the IC50, conventionally taken in molar units.
